Hits are enriched below; roughly 2.2% of the tested compounds scored in any of these assays.
PfG6PD inh – PfG6PD enzyme inhibitors, primary screen, biochemical, fluorescence intensity, uHTS; AID 504690, 2011; actives 0.78% (n = 350,000); PfGluPho enzyme, NADPH resazurin-diaphorase fluorescence; inhibition, % at 20 µM;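 active = inhibition reaching at least a set limit at 20 µM in the primary screen, cut at about 59% in these data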
HKDC1 inh – HKDC1 hexokinase inhibitors, primary screen, biochemical, fluorescence, uHTS; Q2TB90; recombinant HKDC1, G6PDH/diaphorase resazurin coupled fluorescence; inhibition, % at 20 µM; actives 0.16% (n = 340,000); AID 493160, 2011;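 active = inhibition above about 35% when tested at 20 µM, limit read from the data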
Target sequence (Q2TB90 whole entry, looked up): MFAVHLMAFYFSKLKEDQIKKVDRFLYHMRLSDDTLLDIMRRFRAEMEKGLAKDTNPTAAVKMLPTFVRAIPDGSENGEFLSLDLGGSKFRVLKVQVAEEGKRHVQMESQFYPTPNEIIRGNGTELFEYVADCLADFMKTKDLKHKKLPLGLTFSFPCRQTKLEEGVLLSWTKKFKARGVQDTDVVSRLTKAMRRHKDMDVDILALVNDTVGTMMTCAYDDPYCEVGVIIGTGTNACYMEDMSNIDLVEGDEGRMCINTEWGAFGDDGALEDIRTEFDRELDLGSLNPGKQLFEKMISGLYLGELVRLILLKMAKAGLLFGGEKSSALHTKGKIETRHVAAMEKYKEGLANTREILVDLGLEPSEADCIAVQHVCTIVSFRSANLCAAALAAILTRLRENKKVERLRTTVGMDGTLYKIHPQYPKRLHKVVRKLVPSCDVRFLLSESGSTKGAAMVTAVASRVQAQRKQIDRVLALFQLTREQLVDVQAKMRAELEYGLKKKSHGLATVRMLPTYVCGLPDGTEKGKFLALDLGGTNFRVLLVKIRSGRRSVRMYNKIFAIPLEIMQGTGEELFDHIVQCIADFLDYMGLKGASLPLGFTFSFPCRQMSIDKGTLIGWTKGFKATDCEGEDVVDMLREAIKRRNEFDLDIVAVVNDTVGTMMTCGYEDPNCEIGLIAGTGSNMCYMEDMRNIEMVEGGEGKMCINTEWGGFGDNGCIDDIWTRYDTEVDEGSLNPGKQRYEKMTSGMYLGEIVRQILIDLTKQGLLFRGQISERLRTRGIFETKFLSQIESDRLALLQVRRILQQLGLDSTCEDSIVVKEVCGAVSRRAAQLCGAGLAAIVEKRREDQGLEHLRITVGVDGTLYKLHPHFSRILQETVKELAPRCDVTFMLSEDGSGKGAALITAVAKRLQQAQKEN
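Material – in-house recombinant HK5 (HKDC1) enzyme · Quantity – HKDC1 at 5 µg/mL · Buffer or medium – pH 8.0 Tris buffer with 10 mM MgCl2 · Reagent – glucose with 1 mM ATP · Dosing – single 20 µM dose · Times – reaction time 90 min, room temperature, protected from light · Technique – resorufin fluorescence at 613 nm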
M18AAP inhibitor – PfM18AAP inhibitors, malaria aminopeptidase, primary screen, biochemical, QFRET, recombinant enzyme; H-Glu-NHMec fluorogenic cleavage; inhibition, % at 7.35 µM; actives 1.2% (n = 290,000);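 active = inhibition above the campaign mean inhibition over all tested compounds plus 3 SD, cut at about 28% in these data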
Neddyl block – inhibitors of cullin neddylation, primary screen, biochemical, TR-FRET, uHTS, NAE and Ubc12 | NEDD8-conjugating enzyme Ubc12 (Homo sapiens) + NEDD8-activating enzyme E1 regulatory … | inhibition, % at 25 µM | actives 0.58% (n = 360,000); in the data active = inhibition above about 36%
HKDC1 act conf2 – HKDC1 hexokinase activators, confirmation, biochemical, single concentration. shares compounds with HKDC1 inh. recombinant HKDC1, G6PDH/diaphorase resazurin fluorescence; stronger effect = lower value. inhibition, % at 20 µM. actives 14% (n = 740). AID 504708, 2011;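 active = inhibition at or below a set negative limit, negative inhibition meaning the enzyme was activated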
Each line names hits and unclear results; the compound was inactive in the other large screens (follow-up assays come after a bar, where shown).

O=[N+]([O-])c1ccc(-c2csc(N/N=C/c3cccnc3)n2)cc1	HKDC1 inh 35.6 | HKDC1 act conf2 inactive
Cc1nc([N+](=O)[O-])c(Br)n1CC(=O)c1ccc2ccccc2c1	HKDC1 inh 45.7 | HKDC1 act conf2 inactive
O=S1(=O)N[C@@H](Cc2ccccc2)COc2cc(N3CCSCC3)ccc21	none (no result: PfG6PD inh, HKDC1 inh, M18AAP inhibitor)
O=S(=O)(Nc1ccc(O)c2ccccc12)c1cccs1	HKDC1 inh 51.0 | HKDC1 act conf2 inactive
CN(C)/C(=N\S(=O)(=O)c1ccc(Br)cc1)c1ccccc1	none
O=C(CNC(=O)C1CC(=O)N(c2cccc3ccccc23)C1)Nc1ccccc1Br (stereo not given)	none (no result: M18AAP inhibitor)
CCOc1ccc2[nH]cc(C(=O)N3CCN(C4CCCCC4)CC3)c(=O)c2c1	none
COc1ccccc1NC(=O)c1ccc2c(c1)N(CC#N)C(=O)C(C)(C)O2	none
COc1ccc(CCC(=O)NNC(=O)Nc2ccc(OC)c(OC)c2)cc1	none
COc1cc(CNc2ccc3[nH]c(=O)[nH]c3c2)ccc1OCc1c(F)cccc1Cl	none
C=CCn1c(-c2cccc(Cl)c2)n[nH]c1=S	none
CCN(C(=O)CSc1nnnn1-c1ccc(Cl)cc1)C1CCS(=O)(=O)C1 (stereo not given)	none (no result: M18AAP inhibitor)
CCOC(=O)c1c(C)nsc1NC(=O)C1CCCCC1	none
Cc1cccc(NC(=O)c2nc[nH]c2C(=O)N2CCC(C)CC2)c1	none (no result: M18AAP inhibitor)
Cc1nnc(SC/C=C/c2ccccc2)n(N)c1=O	none
O=C1NC(=S)N/C1=C/c1cc2c(cc1[N+](=O)[O-])OCO2	none | HKDC1 act conf2 -36.6
Cc1ccc(NC(=O)CN(C)C(=O)C2CCC2)cc1	none (no result: M18AAP inhibitor)
CC(OC(=O)Cc1ccccc1F)C(=O)Nc1ccc(Cl)cn1 (stereo not given)	none (no result: M18AAP inhibitor)
CC1(C(=O)NS(=O)(=O)c2ccc(Cl)cc2)CCN1C(=O)c1ccc(C2CCCCC2)cc1 (stereo not given)	none (no result: PfG6PD inh, HKDC1 inh, M18AAP inhibitor)
O=C(NNC(=O)c1cccnc1)NC1CCCCC1	none | HKDC1 act conf2 inactive
CC(=O)n1cc(N(C(=O)CCl)c2ccc(Cl)cc2)c2ccccc21	HKDC1 inh 58.3 | HKDC1 act conf2 inactive
Cc1cc(C)c(S(=O)(=O)/N=C2\C=C(Nc3ccc(C(=O)O)cc3)C(=O)c3ccccc32)c(C)c1	HKDC1 inh 40.7 | HKDC1 act conf2 inactive
COc1ccc(NC(=O)c2ccc(NC(=O)CN3CCN(c4ccccc4)CC3)cc2)cc1	none (no result: M18AAP inhibitor)
O=C(N/N=C/c1ccc(O)c2ncccc12)c1cccc(Br)c1	none | HKDC1 act conf2 inactive
O=C(NCc1ccncc1)C(=O)N/N=C/c1ccc(OCc2ccccc2)cc1	none | HKDC1 act conf2 inactive
CCc1c(C)c(C#N)c2nc3ccccc3n2c1NC	none (not shown: Neddyl block) | HKDC1 act conf2 -43.3
CC(C)C(=O)N1CCC(n2nccc2NC(=O)CCc2ccccc2)CC1	none
COc1cccc(COC(=O)c2cc(=O)[nH]c3ccc(S(=O)(=O)N4CCOCC4)cc23)c1OC	none (no result: M18AAP inhibitor)
COc1ccc(-c2csc(NC(=O)CSCc3c(C)noc3C)n2)cc1OC	none | HKDC1 act conf2 inactive
COc1ccc(NC(=O)CSc2ccc(-c3cccnc3)nn2)c(OC)c1	none | HKDC1 act conf2 inactive
CCCCSc1nc(N)nc2c1ncn2C1OC(CO)C(O)C1O (stereo not given)	none (no result: M18AAP inhibitor)
CCN(C(=O)COn1nnc2ccc(S(=O)(=O)N(C)C)cc21)C1CCS(=O)(=O)C1 (stereo not given)	none (no result: M18AAP inhibitor)
O=C(NN1C(=O)c2ccccc2NC1c1ccccn1)c1ccc(Br)cc1 (stereo not given)	none
CCOP(=O)(c1ccc(N(C)C)cc1)C(O)c1ccc(OC)cc1 (stereo not given)	HKDC1 inh 56.4 | HKDC1 act conf2 inactive
Cc1c(NC(=O)C(C)OC(=O)c2ccc([N+](=O)[O-])cc2Cl)c(=O)n(-c2ccccc2)n1C (stereo not given)	none (no result: M18AAP inhibitor)
O=C1C2CC=CCC2C(=O)N1c1ncn[nH]1 (stereo not given)	none
COc1ccc(-c2nc3c(C(=O)NCCN(C)C)cccc3c3ccccc23)cc1	HKDC1 inh 39.5 (no result: M18AAP inhibitor) | HKDC1 act conf2 inactive
O=S(=O)(O)c1ccc(O)c2cc(Nc3ccccc3)ccc12	HKDC1 inh 64.6 (no result: M18AAP inhibitor) | HKDC1 act conf2 inactive
C=CCn1nc([N+](=O)[O-])nc1Sc1cccc2cccnc12	none | HKDC1 act conf2 -52.4
CCOC(=O)c1ccc(NC2=CC(=O)C(=O)c3ccccc32)cc1	none | HKDC1 act conf2 inactive
